Test results: ChEMBL document CHEMBL4396890, “Synthesis, Biological Evaluation, Structure-Activity Relationship, and Mechanism of Action Studies of Quinoline-Metronidazole Derivatives Against Experimental Visceral Leishmaniasis” (J Med Chem, 2019)
Active and inactive are the calls of the source. No cut-off for these calls is given here.

Experiments:
Leishmania donovani [1] = assay: Antileishmanial activity against Leishmania donovani MHOM/IN/80/Dd8 amastigotes harboring luciferase reporter gene infected in mouse J774 cells after 48 hrs by Steady-Glo luminescence assay; type: functional, organism-based; details: for IC50: MHOM/IN/80/Dd8, J774, 48 h
Procedure, shortened: (§1)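 Infection of J774 macrophages with L. donovani Dd8 promastigotes at a 1:8 cell:parasite ratio. Compounds were diluted 2-fold in RPMI over 3.125–100 μM final and applied for 48 h. Amastigote inhibition was read by luciferase (RLU) or by Giemsa count of amastigotes per 100 macrophages. IC50 was from dose–response; n = 3 independent experiments done in replicate.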

Leishmania donovani [2] = assay: Antileishmanial activity against Leishmania donovani MHOM/IN/80/Dd8 amastigotes harboring luciferase reporter gene infected in mouse J774 cells at 100 uM after 48 hrs by Steady-Glo luminescence assay; type: functional, organism-based; procedure, shortened: as §1
Leishmania donovani [3] = assay: Antileishmanial activity against Leishmania donovani MHOM/IN/80/Dd8 amastigotes harboring luciferase reporter gene infected in mouse J774 cells after 48 hrs by Giemsa staining-based microscopic assay; type: functional, organism-based; details: for IC50: MHOM/IN/80/Dd8, J774, 48 h; procedure, shortened: as §1
Leishmania donovani [4] = assay: Antileishmanial activity against Leishmania donovani MHOM/IN/80/Dd8 amastigotes harboring luciferase reporter gene infected in mouse J774 cells by Giemsa staining-based microscopic assay; type: functional, organism-based; details: TDE = time-dependent effect; procedure, shortened: as §1
Leishmania donovani [5] = assay: Antileishmanial activity against Leishmania donovani MHOM/IN/80/Dd8 amastigotes harboring luciferase reporter gene infected in mouse J774 cells at 25 uM after 48 hrs by Steady-Glo luminescence assay relative to control; type: functional; details: MHOM/IN/80/Dd8, J774, 48 h; procedure, shortened: as §1
Leishmania donovani [6] = assay: Antileishmanial activity against Leishmania donovani MHOM/IN/80/Dd8 promastigotes infected in BALB/c mouse assessed as reduction in parasite load in liver at 200 mg/kg, ip administered once daily for 5 days measured 7 days post dose by giemsa staining-based assay relative to control; type: functional; set-up: scale not given: the % may be the effect or the level left
Procedure, shortened: (§2)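 Hamster-passaged strain was transformed to promastigotes. Stationary-phase cells (2 × 10^7 in 0.2 mL PBS) were injected into the tail vein of BALB/c mice. From day 15 post-infection, mice received compound ip in 8% DMSO in PBS for 5 consecutive days, 5 mice per group. Mice were killed day 7 post-treatment. Liver and spleen burden was read from Giemsa-stained stamp smears as LDU.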

Leishmania donovani [7] = assay: Antileishmanial activity against Leishmania donovani MHOM/IN/80/Dd8 promastigotes harboring luciferase reporter gene at 25 uM after 48 hrs by Steady-Glo luminescence assay relative to control; type: functional; details: MHOM/IN/80/Dd8, 48 h
Procedure, shortened: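 Luciferase-expressing L. donovani Dd8 promastigotes were grown at 24 °C in M199 with 10% heat-inactivated FBS and G418 20 μg/mL. They were treated at varied concentrations for 24 and 48 h, and inhibition was read as relative luminescence units versus untreated control. IC50 was from dose–response; screening values are mean ± SD of at least three experiments in duplicate.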

Leishmania donovani [8] = assay: Antileishmanial activity against Leishmania donovani MHOM/IN/80/Dd8 amastigotes harboring luciferase reporter gene infected in mouse J774 cells at 50 uM after 48 hrs by Steady-Glo luminescence assay relative to control; type: functional; details: MHOM/IN/80/Dd8, J774, 48 h; procedure, shortened: as §1
Leishmania donovani [9] = assay: Antileishmanial activity against Leishmania donovani MHOM/IN/80/Dd8 promastigotes infected in ip dosed BALB/c mouse assessed as reduction in parasite load in spleen administered once daily for 5 days measured 7 days post dose by giemsa staining-based assay; type: functional, organism-based; procedure, shortened: as §2
[10] = Cytotoxicity against African green monkey Vero cells assessed as cell viability up to 100 uM measured after 48 hrs by MTT assay relative to control; type: cell-based; details: chlorocebus sabaeus, read-out: Activity
Procedure, shortened: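 Vero cells and J774 macrophages were exposed to 12.5−400 μM compound for 48 h. Viability was read by MTT. CC50 was derived from the curve. Mean ± SD, n = 3 experiments in replicate.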

Leishmania donovani [11] = assay: Induction of reactive oxygen species generation in Leishmania donovani MHOM/IN/80/Dd8 promastigotes at 50 uM measured after 48 hrs by H2DCFDA probe-based flow cytometry (reference value: 7%); type: functional
Leishmania donovani [12] = assay: Induction of apoptosis in Leishmania donovani MHOM/IN/80/Dd8 promastigotes assessed as increase in meta-caspase activity at 50 uM using BOC-GRR-AMC as substrate preincubated for 1 hr followed by substrate addition and measured after 2 hrs in presence of caspase inhibitor zVAD-fmk by fluorometric assay; type: functional, organism-based
Procedure, shortened: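 Log-phase promastigotes were pretreated for 1 h with antipain (1 μM) or zVAD-fmk (100 μM), then exposed to 50 μM compound or 0.1% DMSO. Metacaspase activity in lysates was read with fluorogenic BOC-GRR-AMC and expressed as RFU per mg protein.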

Leishmania donovani [13] = assay: Induction of nitric oxide generation in Leishmania donovani MHOM/IN/80/Dd8 promastigotes assessed as increase in fluorescence at 50 uM measured after 6 hrs by DAF-2DA dye-based flow cytometry relative to control; type: functional
Procedure, shortened: (§3)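 Log-phase promastigotes exposed to 50 μM for 6–18 h, vehicle control 0.1% DMSO, then labelled with 40 μM DAF-2DA. Fluorescence (GMFC) read by flow cytometry and expressed as fold change over vehicle. At least 3 independent experiments in duplicate.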

Leishmania donovani [14] = assay: Induction of apoptosis in Leishmania donovani MHOM/IN/80/Dd8 promastigotes assessed as DNA fragmentation at 50 uM after 48 hrs by TUNEL staining-based fluorescence assay; type: functional, organism-based
Procedure, shortened: (§4)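 Log-phase promastigotes (1 × 10^5) were treated with 50 μM compound or 0.1% DMSO vehicle for 48 h. DNA fragmentation was labelled with an APO-BrdU TUNEL kit with PI counterstain. Cells were imaged by phase-contrast and fluorescence microscopy.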

Leishmania donovani [15] = assay: Induction of apoptosis in Leishmania donovani MHOM/IN/80/Dd8 promastigotes assessed as DNA fragmentation at 50 uM after 48 hrs by TUNEL staining-based confocal microscopic analysis; type: functional, organism-based; procedure, shortened: as §4
Leishmania donovani [16] = assay: Antileishmanial activity against Leishmania donovani MHOM/IN/80/Dd8 amastigotes harboring luciferase reporter gene infected in mouse J774 cells assessed as stimulation of host immunity by measuring change in TGFbeta level at 50 uM after 48 hrs by ELISA; type: functional, organism-based
Procedure, shortened: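 Infected J774 macrophages (24 h infection) were treated with 50 μM compound for 48 h. Culture supernatants were assayed by ELISA for TNF-α and IL-12 (Th1) and for TGF-β and IL-10 (Th2), compared with infected untreated cells.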

Leishmania donovani [17] = assay: Induction of nitric oxide generation in Leishmania donovani MHOM/IN/80/Dd8 promastigotes assessed as increase in fluorescence at 50 uM measured after 12 hrs by DAF-2DA dye-based flow cytometry relative to control; type: functional; procedure, shortened: as §3
Leishmania donovani [18] = assay: Induction of apoptosis in Leishmania donovani MHOM/IN/80/Dd8 promastigotes assessed as late apoptotic cells at 50 uM measured after 24 hrs by Annexin V-FITC/propidium iodide staining based assay (reference value: 0.02%); type: functional
Leishmania donovani [19] = assay: Induction of apoptosis in Leishmania donovani MHOM/IN/80/Dd8 promastigotes assessed as late apoptotic cells at 50 uM measured after 48 hrs by Annexin V-FITC/propidium iodide staining based assay (reference value: 0.46%); type: functional
Leishmania donovani [20] = assay: Induction of plasma membrane permeabilization in Leishmania donovani MHOM/IN/80/Dd8 promastigotes assessed as increase in fluorescence at MIC measured after 4 hrs by sytox green dye based flow cytometry relative to 0.1 % triton-X 100; type: functional
[21] = Half life in BALB/c mouse at 50 mg/kg, po administered via gavage by LC-MS/MS analysis; type: ADME, organism-based; details: in vivo

With `Cc1cc(-c2cccc(OCCn3c([N+](=O)[O-])cnc3C)c2)nc2ccccc12` the inhibition (Leishmania donovani [1]) was “Dose-dependent effect”, the IC50 (Leishmania donovani [1]) was 9.81 µM and the inhibition (Leishmania donovani [2]) was “Active”. For the same compound, the inhibition (Leishmania donovani [3]) was “Dose-dependent effect”, the IC50 (Leishmania donovani [3]) was 9.09 µM and the inhibition (Leishmania donovani [4]) was “Tde”. The inhibition at 25 µM (Leishmania donovani [5]) was 75.2%, the Activity (Leishmania donovani [6]) was 55.5% and the inhibition at 25 µM (Leishmania donovani [7]) was 77.8%. The inhibition at 50 µM (Leishmania donovani [8]) was 93.2 to 96%, the Activity (Leishmania donovani [9]) was “Dose-dependent effect” and the viability at 48 h [10] was greater than 86%.

With `Cc1cc(-c2ccc(OCCn3c([N+](=O)[O-])cnc3C)cc2)nc2ccccc12` the Activity (Leishmania donovani [11]) was 58.2%, the inhibition (Leishmania donovani [12]) was “Active” and the “fold change (FC)” value (Leishmania donovani [13]) was 1.75. The inhibition (Leishmania donovani [1]) was “Dose-dependent effect”, the IC50 (Leishmania donovani [1]) was 3.75 µM and the inhibition (Leishmania donovani [2]) was “Active”. The Activity (Leishmania donovani [14]) was “Active”, the inhibition (Leishmania donovani [3]) was “Dose-dependent effect” and the IC50 (Leishmania donovani [3]) was 4.06 µM. The inhibition (Leishmania donovani [4]) was “Tde”, the Activity (Leishmania donovani [15]) was “Active” and the inhibition at 25 µM (Leishmania donovani [5]) was 83.2%. The Activity (Leishmania donovani [16]) was “inactive”, the “fold change (FC)” value (Leishmania donovani [17]) was 3.6 and the Activity (Leishmania donovani [18]) was 10.04%. It also gave an Activity (Leishmania donovani [19]) of 44.11%, an Activity (Leishmania donovani [20]) of 3.63% and a half-life [21] of 4.02 h. For the same compound, the Activity (Leishmania donovani [6]) was 82.7%, the inhibition at 25 µM (Leishmania donovani [7]) was 85.8% and the inhibition at 50 µM (Leishmania donovani [8]) was 93.8 to 96%. For the same compound, the Activity (Leishmania donovani [9]) was “Dose-dependent effect” and the viability at 48 h [10] was greater than 86%.
